In the library only some 3.1% were active in any assay of this set; here they are far more common.
UHRF1 binding = UHRF1 methyl-DNA binding inhibition | Q96T88 | UHRF1 binding to methylated oligo, TR-FRET | inhibition, % at 4.4 µM | 0.75% of 370,000 active | AID 687016; in the data active = inhibition above about 21%;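 note: UHRF1 SRA domain binding a hemimethylated CpG hairpin DNA probe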
LEDGF integ inh = blocks HIV-1 LEDGF/p75-dependent DNA integration; 0.64% of 370,000 active; inhibition, % at 3.7 µM; TR-FRET IN-LEDGF/p75 DNA integration, Eu/Cy5;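 active = inhibition above the screen-wide mean plus 3 SD, cut at about 13% in these data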;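 note: signal is the Cy5 over europium emission ratio at 671 and 618 nm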
ABHD5 PLIN5 PPI = inhibitors of human ABHD5-perilipin-5 interaction; Q00G26+Q8WTS1; Split G. princeps luciferase complementation, luminescence, 4 h; inhibition, % at 4 µM; 0.78% of 360,000 active; AID 602281;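 active = inhibition above the mean inhibition across every tested compound plus 3 SD, cut at about 22% in these data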
PRMT1 FP inh = blocks human protein arginine methyltransferase 1. 1.3% of 370,000 active. Q99873. inhibition, % at 2.79 µM. recombinant PRMT1, activity-based probe fluorescence polarization;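 active = inhibition above about 21% made by adding two undisclosed values, limit read from the data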
Target sequence (Q99873 whole entry, looked up): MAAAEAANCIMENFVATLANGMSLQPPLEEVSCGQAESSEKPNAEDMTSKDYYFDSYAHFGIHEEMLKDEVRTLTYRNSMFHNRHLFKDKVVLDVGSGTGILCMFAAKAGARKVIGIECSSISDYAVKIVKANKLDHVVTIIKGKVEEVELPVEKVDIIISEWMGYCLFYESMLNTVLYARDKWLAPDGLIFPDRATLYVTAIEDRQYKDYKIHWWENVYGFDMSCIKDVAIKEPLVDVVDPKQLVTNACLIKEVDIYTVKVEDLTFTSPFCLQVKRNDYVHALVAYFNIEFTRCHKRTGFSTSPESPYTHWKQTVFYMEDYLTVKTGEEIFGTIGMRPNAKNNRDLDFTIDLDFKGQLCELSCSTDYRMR
MBD2 DNA inh = blocks human MBD2 binding to methylated DNA. Q9UBB5. 0.31% of 370,000 active. inhibition, % at 4.4 µM. TR-FRET, MBD2 binding to methylated oligonucleotide; in the data active = inhibition above about 13%
RBBP9 inh = inhibitors of human serine hydrolase RBBP9. 0.2% of 220,000 active. inhibition, % at 7.94 µM. AID 1515. recombinant RBBP9, FP-Rh probe fluorescence polarization;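 active = inhibition above the campaign mean of all tested compounds plus 3 SD, cut at about 14% in these data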
Target sequence (O75884 whole entry, looked up): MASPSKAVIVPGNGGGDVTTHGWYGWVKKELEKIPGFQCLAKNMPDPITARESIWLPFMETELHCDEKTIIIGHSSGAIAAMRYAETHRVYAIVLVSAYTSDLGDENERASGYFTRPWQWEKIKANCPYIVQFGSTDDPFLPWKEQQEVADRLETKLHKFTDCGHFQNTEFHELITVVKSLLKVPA
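System: RBBP9 protein / Quantity: 2.5 µM RBBP9 dispensing solution, before mixing / Also added: Serine-hydrolase probe FP-Rh, 375 nM pre-mixing / Dosing: 7.94 µM single dose, 0.794% DMSO / Timing: enzyme-compound preincubation 30 min, then probe labeling 45 min, 25 °C / Signal: FP readout at 525/598 nm / Controls: DMSO-treated enzyme wells and wells lacking RBBP9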
ABHD5 PLIN5 conf = ABHD5-PLIN5 interaction inhibition, confirmed. shares compounds with ABHD5 PLIN5 PPI. biochemical ABHD5-PLIN5 interaction, luminescence. inhibition, % at 4 µM. 67% of 2,200 active; in the data active = inhibition above about 23%
HNF4 counter = HNF4 split-luciferase signal hit, counter-screen | shares compounds with ABHD5 PLIN5 PPI | HNF4 dimerization, luminescence, biochemical | inhibition, % at 4 µM | 77% of 2,200 active | AID 651674;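 active = mean inhibition across replicate wells exceeding the computed hit threshold, cut at about 13% in these data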;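 note: light from luciferase halves that rejoin when HNF4 fusion proteins dimerize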
Numbers stand for hits; . = inactive; / = no result shown.

SMILES	UHRF1 binding	LEDGF integ inh	ABHD5 PLIN5 PPI	PRMT1 FP inh	MBD2 DNA inh	RBBP9 inh	ABHD5 PLIN5 conf	HNF4 counter
N#Cc1ccc(Cn2nnc(-c3ccc(N4CCOCC4)cc3)n2)cc1	.	.	/	.	.	/	/	/
COC(=O)C1=C(C)N(Cc2cccc(C(F)(F)F)c2)C(=NCc2cc(OC)c(OC)c(OC)c2)NC1c1ccccc1C(F)(F)F (configuration not stated)	.	.	/	.	.	/	/	/
Cc1cccc2cc3c(nc12)SC(=NCC1CCCO1)N(Cc1ccco1)C3 (configuration not stated)	/	/	26	/	/	.	43	77
Cc1cc(NS(=O)(=O)c2ccc(NC(=O)CSc3nc4ncc(Cl)cc4[nH]3)cc2)nc(C)n1	.	.	.	.	.	.	/	/
Cc1ccc(N/C(=C\C(=O)c2ccccc2)C(=O)O)cc1	.	.	93	.	.	.	.	.
Oc1c(C(c2ccccc2)N2CCCCC2)ccc2ccccc12 (configuration not stated)	.	.	38	.	.	/	96	48
Cc1ccc(S(=O)(=O)N2CCCC(C(=O)Nc3c(C)n(C)n(-c4ccccc4)c3=O)C2)cc1 (configuration not stated)	.	.	/	.	.	/	/	/
O=c1[nH]c(/C=C/c2cccc([N+](=O)[O-])c2)c([N+](=O)[O-])c(=O)[nH]1	.	.	25	.	.	/	91	85
COc1ccc(C(=O)N2CCC(CCC(=O)Nc3cccc(C)c3)CC2)cc1	.	.	.	.	.	/	/	/
CCCC(=O)OC[C@H]1CN(C2CCCC2)S(=O)(=O)c2c(Oc3ccc(F)cc3OC)cccc2O1	.	.	/	.	.	/	/	/
O=C(C[n+]1cccc(CNC(=O)c2ccc(OC(F)F)cc2)c1)Nc1cccc(C(F)(F)F)c1	.	.	32	.	.	.	24	.
O=C(CSc1nnc(-c2ccncc2)n1Cc1ccco1)Nc1ccccc1Cl	.	.	.	.	.	.	/	/
COc1ccc(C(C(=O)Nc2c(C)cccc2C)n2c(=O)c(-c3ccco3)nc3ccccc32)cc1 (configuration not stated)	.	.	81	.	.	/	98	48
CCC(C)(C)C(=O)N1CCC(C(=O)NC2CCCc3ccccc32)CC1 (configuration not stated)	.	.	/	.	.	/	/	/
O=C(NCCc1ccccc1)OCc1cn(Cc2cccc(Cl)c2)nn1	.	.	/	.	.	/	/	/
O=S(=O)(/N=S1/CC=CCN1S(=O)(=O)c1ccccc1)c1ccccc1 (configuration not stated)	/	/	71	/	/	.	60	101
N#CC1=C(Nc2ccccc2Cl)SC2(CCCC2)NC1=O	/	/	33	/	/	/	.	19
O=C(NC1(O)C(=O)c2ccccc2C1=O)c1ccc(C(F)(F)F)cc1	.	.	28	.	.	.	54	64
Cc1ccnc(NC(=O)/C=C/c2ccccc2[N+](=O)[O-])c1	.	.	/	.	.	.	/	/
C#CC(=O)N(c1cc(OC)ccc1OC)C(C(=O)NC1CCCC1)c1cccs1 (configuration not stated)	/	/	32	/	/	.	45	45
Cc1ccc(NN2C(=O)C=C(c3ccc(Cl)cc3)C2=O)cc1	.	.	95	.	.	.	101	107
CCn1cnc2cc(NC(=O)c3ccc(C)cc3)ccc21	.	.	.	.	.	/	/	/
CCC(C)NCCOCCOc1ccc(Cl)c2ccccc12 (configuration not stated)	.	.	30	.	.	.	.	.
CC(=O)OC[C@H]1O[C@H](C#Cc2ccc(C(C)(C)C)cc2)C=C[C@H]1OC(=O)Nc1ccccc1	.	.	/	.	.	/	/	/
COCCOC(=O)/C(=C\c1cc(C(C)(C)C)c(O)c(C(C)(C)C)c1)C(C)=O	.	.	44	.	.	.	80	72
SMILES	UHRF1 binding	LEDGF integ inh	ABHD5 PLIN5 PPI	PRMT1 FP inh	MBD2 DNA inh	RBBP9 inh	ABHD5 PLIN5 conf	HNF4 counter
C=CCN1C(=O)[C@H](CC(=O)NCC2CCCCC2)[C@@]2(C(=O)OCC)CCCC=C12	.	.	/	.	.	/	/	/
O=C(O)COc1ccccc1/C=C1\C(=O)Nc2ccc(Br)cc21	.	.	34	.	.	/	42	44
Cc1ccc(S(=O)(=O)Nc2nc3ccccc3nc2NCc2ccco2)cc1C	.	.	28	.	.	.	.	27
COC(=O)C1=C(C)N(Cc2ccccc2C(F)(F)F)C(=NCc2ccccc2C(F)(F)F)NC1c1ccc(Cl)cc1 (configuration not stated)	.	.	/	.	.	/	/	/
CCCOc1ccccc1-n1sc2c(c1=S)-c1cc(OC)cc3c1N(C(=O)C3=O)C2(C)C	.	.	35	.	.	.	78	67
CC1CC(C)(C)Nc2ccc(OC(=O)c3ccco3)cc21 (configuration not stated)	.	.	28	.	.	.	71	61
CC(=O)C1=C(C)N(Cc2ccc(F)cc2)C(=S)NC1c1ccc(Cl)cc1 (configuration not stated)	.	.	/	.	.	/	/	/
O=C1CC(c2ccc(Cl)cc2)Oc2ccc(Cl)cc21 (configuration not stated)	.	.	23	.	.	/	62	33
C=C1C(=O)C2=CC1CCC(=O)C1(C)CCC(OC(C)=O)C(C)(C)C1CC2O (configuration not stated)	.	.	44	.	.	/	58	92
CN1CCCC1CCOC(C)(c1ccccc1)c1ccc(Cl)cc1 (configuration not stated)	.	.	25	.	.	/	33	17
C[C@@H]1C=CCCO[C@]12C(=O)N(Cc1ccc(F)cc1)c1ccccc12	.	.	/	.	.	/	/	/
Clc1ccc2nc(-c3ccco3)c(Cc3ccccc3)n2c1	.	.	55.1	24.3	.	/	57.6	72.4
O=C(COc1ccccc1F)NNC(=O)c1ccc(F)c(S(=O)(=O)N2CCOCC2)c1	.	.	.	.	.	/	/	/
O=C(CCCn1cc([N+](=O)[O-])cn1)NC1CCCCCC1	.	.	99	.	.	.	.	.
O=c1c2ccccc2nc2ccc(NCc3ccco3)nn12	.	.	31	.	.	.	72	80
CN(Cc1cn(Cc2ccccc2)nn1)S(=O)(=O)c1ccc(F)cc1Br	.	.	/	.	.	/	/	/
N#C/C(=C\c1cccc(NC(=O)c2ccccc2Cl)c1)C(=O)NCCc1ccccc1	.	.	47	.	.	.	83	78
Cc1cccc2nc(-c3ccccc3)c(-c3ccc(CN4CCC5(CC4)CNc4ccccc45)cc3)nc12	.	.	/	.	.	/	/	/
